Source: PubChem (Sanford-Burnham Center for Chemical Genomics)
This is a sample that favours compounds with a hit; in the whole collection about 1.5% have one here.
APJ agonist: agonists of human APJ apelin receptor; P35414; CHO-K1 APJ PathHunter beta-arrestin, luminescence; 0% DMSO wells, 100% apelin; activation, % at 20 µM; 0.11% of 330,000 active; AID 2520;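 active = activation more than six SD over the plate average, tested at 20 µM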
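Assay system: CHO-K1 APJ beta-arrestin complementation cell line / Compound: single test compound dose, 20 µM final, 1% DMSO / Times: overnight seeding, 90 min compound at 25 °C, 1 h detection / Technique: beta-gal luminescence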
CCR6 antagonist: CCR6 (human) receptor antagonism. 0.49% of 340,000 active. P51684. CHO-K1 CCR6 PathHunter beta-arrestin, luminescence, CCL20-stimulated. AID 493098. inhibition, % at 20 µM;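 active = compounds whose inhibition of the agonist-driven luminescence signal at 20 µM reaches about 50%, limit read from the data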;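 also: cells stimulated with CCL20 at 14 nM final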
CXCR6 block: blocks human CXCR6 beta-arrestin recruitment | inhibition, % at 20 µM | O00574 | CHO-K1 PathHunter CXCR6 beta-arrestin, luminescence | 0.36% of 360,000 active; in the data active = inhibition above about 34%, passing the limit was not always enough;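 also: antagonist mode with CXCL16 agonist at 10 nM final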
Target sequence (O00574 whole entry, looked up): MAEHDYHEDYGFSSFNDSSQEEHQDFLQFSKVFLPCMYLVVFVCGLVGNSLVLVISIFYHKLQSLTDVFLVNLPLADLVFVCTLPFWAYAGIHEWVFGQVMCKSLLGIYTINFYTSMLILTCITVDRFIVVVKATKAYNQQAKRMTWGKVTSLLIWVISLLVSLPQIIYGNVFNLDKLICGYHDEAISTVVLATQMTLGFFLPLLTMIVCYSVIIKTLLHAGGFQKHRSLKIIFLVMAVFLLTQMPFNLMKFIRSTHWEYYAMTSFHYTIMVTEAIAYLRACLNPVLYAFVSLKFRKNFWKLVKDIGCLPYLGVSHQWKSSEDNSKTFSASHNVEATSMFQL
APJ antag: antagonists of human APJ apelin receptor. inhibition, % at 20 µM. 0.32% of 330,000 active. P35414. CHO-K1 APJ beta-arrestin complementation, luminescence. AID 2521;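 active = inhibition above about 40% at 20 µM, limit read from the data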;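 also: cells challenged with 10 nM apelin-13 agonist together with compound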
EBI2 block: EBI2 (human) antagonism | P32249 | EBI2 beta-arrestin recruitment, luminescence, 7a,25-OHC stimulated | inhibition, % at 5 µM | 0.81% of 360,000 active; in the data active = inhibition above about 38%;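 also: enzyme fragment complementation signal reports receptor beta-arrestin coupling in cells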
Target sequence (P32249 whole entry, looked up, the tested form may be a part): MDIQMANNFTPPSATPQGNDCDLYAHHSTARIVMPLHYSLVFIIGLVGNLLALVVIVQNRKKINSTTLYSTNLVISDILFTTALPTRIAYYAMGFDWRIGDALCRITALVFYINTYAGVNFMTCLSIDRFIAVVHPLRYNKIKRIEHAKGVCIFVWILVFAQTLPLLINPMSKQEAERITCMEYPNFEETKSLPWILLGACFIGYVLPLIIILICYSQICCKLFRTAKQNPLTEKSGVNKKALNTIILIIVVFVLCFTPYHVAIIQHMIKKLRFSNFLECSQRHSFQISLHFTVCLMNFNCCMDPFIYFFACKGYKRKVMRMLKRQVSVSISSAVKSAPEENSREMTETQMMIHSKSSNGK
CXCR6 confirm: CXCR6 antagonism confirmation, single concentration | 65% of 700 active | inhibition, % at 20 µM | CHO-K1 CXCR6 PathHunter beta-arrestin, luminescence | shares compounds with CXCR6 block | AID 602409;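 active = mean inhibition over four retests above 40%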;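 also: receptor stimulated with 10 nM CXCL16 agonist; beta-galactosidase fragment complementation upon beta-arrestin recruitment to receptor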
EBI2 conf: EBI2 (human) antagonism, single concentration confirmation; shares compounds with EBI2 block; inhibition, % at 5 µM; AID 651997; 29% of 2,400 active; EBI2 beta-arrestin luminescence, 7a,25-OHC antagonism;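 active = inhibition of at least 50%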
EBI2 ag: counter-screen for EBI2 antagonists: EBI2 agonist activity | shares compounds with EBI2 block | EBI2-expressing cells, agonist mode, luminescence, 60 min; 0% vehicle, 100% 7α,25-dihydroxycholesterol control | activation, % at 5 µM | 2,400 tested, under 10 active;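 active = activation of at least 50%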
bGal counter: beta-galactosidase inhibition counter-screen | shares compounds with EBI2 block | purified beta-galactosidase, luminescent Galacton Star, 15 min | inhibition, % at 5 µM | 1% of 2,400 active | AID 652176;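 active = replicate-average signal at least 3 plate SD below neutral wells, shown as high inhibition, flagging enzyme-inhibiting false positives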;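 also: higher means stronger loss of beta-gal luminescence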
Hits are given with their value; – = inactive; · = not tested or not shown.

SMILES | APJ agonist | CCR6 antagonist | CXCR6 block | APJ antag | EBI2 block | EBI2 conf | EBI2 ag | bGal counter | others
COc1ccc(OC(=O)N(C)C[C@@H]2OCc3cnnn3CCCC(=O)N([C@H](C)CO)C[C@@H]2C)cc1 | · | · | 90 | · | – | · | · | · | CXCR6 confirm=–
CC/C(CC(c1ccccc1)c1c(O)c2ccccc2oc1=O)=N\NC(N)=S (configuration not stated) | – | – | – | – | – | · | · | ·
Cc1[nH]c2ccccc2c1CCNCc1ccco1 | – | – | – | – | – | · | · | ·
CCOC(=O)[C@]12Cc3cc(C)ccc3[C@H]1N(CCC(=O)OC)C(=O)c1ccccc12 | · | · | – | · | – | · | · | ·
CC(C)CCNC(=O)c1c(N)n(Cc2ccc3c(c2)OCO3)c2nc3ccccc3nc12 | – | – | – | – | 48 | – | – | –
COC(=O)C1=C(c2cccc(OC)c2OC)C[C@@H]2CC[C@H]1N2C(=O)N1CCC(O)CC1 | – | – | – | – | – | · | · | ·
CN(C)C(=O)Oc1ccc(OC(=O)c2ccccc2)cc1 | – | – | – | – | – | · | · | ·
CCCNC(=O)c1c(N)n(Cc2ccc3c(c2)OCO3)c2nc3ccccc3nc12 | – | – | – | – | 45 | – | – | –
CCOC(=O)C1(c2ccccc2)CCN(CCC(=O)Nc2ccc(OC)cc2)CC1 | · | · | – | · | 52 | – | – | –
Cn1c(O)c(C2=NNC(c3ccc(Cl)cc3)C2)c(=O)n(C)c1=O (configuration not stated) | – | 56 | 34 | – | – | · | · | · | CXCR6 confirm=112
C[N+](C)(C)CC1CCCC1=O (configuration not stated) | · | – | – | · | – | · | · | ·
CCOC(=O)[C@]12Cc3c(cc(OC)c(OC)c3OC)[C@H]1N(C1CCCCC1)C(=O)c1ccccc12 | · | · | – | · | 71 | – | – | –
O=C(COc1ccc(Cl)cc1)N1CCN(Cc2ccc([N+](=O)[O-])cc2)CC1 | – | – | – | – | 94 | 79 | – | –
CCOC(=O)[C@]12Cc3ccc(C)cc3[C@H]1N(C1CCCCC1)C(=O)c1ccccc12 | · | · | – | · | 64 | – | – | –
CCOC(=O)[C@]12Cc3ccc(C)cc3[C@H]1N(C1CCCCC1)C(=O)c1cc(OC)ccc12 | · | · | – | · | 52 | – | – | –
COc1cccc(OCC(=O)N2CCN(C)CC2)c1 | – | – | – | – | – | · | · | ·
COC(=NC1CCCC1)C(O)c1c[nH]c2ccccc12 (configuration not stated) | – | – | – | – | – | · | · | ·
COc1ccc(C2CC(c3c(O)n(CCc4ccccc4)c(=O)[nH]c3=O)=NN2)cc1OC (configuration not stated) | – | 104 | 90 | – | – | · | · | · | CXCR6 confirm=104
CCOC(=O)c1cncn1C(C)c1ccccc1 (configuration not stated) | – | – | – | – | 48 | – | – | –
CNc1cc(Cl)c2nonc2c1[N+](=O)[O-] | · | 98 | 100 | · | 80 | · | · | · | CXCR6 confirm=103
COC(=O)C12CCc3c(ccc4cc(OC)ccc34)C1=CC(=O)C2 (configuration not stated) | · | – | – | · | – | · | · | ·
Cc1ccc(OCC(=O)N2CCN(Cc3cccnc3)CC2)cc1 | – | – | – | – | 53 | – | – | –
O=C(COc1ccc(Br)cc1)N1CCN(C2CCCC2)CC1 | – | – | – | – | 85 | 82 | – | –
O=C(c1cc2cc(Cl)ccc2[nH]1)N1CCC2(CC1)OCCO2 | – | – | – | – | 88 | 66 | – | –
CCc1ccc(OCC(=O)N2CCN(Cc3ccc4c(c3)OCO4)CC2)cc1 | – | – | – | – | 82 | 53 | – | –
SMILES | APJ agonist | CCR6 antagonist | CXCR6 block | APJ antag | EBI2 block | EBI2 conf | EBI2 ag | bGal counter | others
O=C(c1cc2cc(F)ccc2[nH]1)N1CCC2(CC1)OCCO2 | – | – | – | – | – | · | · | ·
COC(=O)C1=C(c2ccc(OCc3ccccc3)cc2)C[C@@H]2CC[C@H]1N2C(=O)NCc1cccc(OC)c1 | – | – | – | – | 57 | 54 | – | –
CC(C)CNC(=O)/C=C/C=C/CCCCCC/C=C/c1ccc2c(c1)OCO2 | – | – | – | – | – | · | · | ·
COc1ccc(OCC(=O)N2CCN(Cc3nc4cc([N+](=O)[O-])ccc4n3C)CC2)cc1 | – | – | – | – | 74 | – | – | –
Cc1cc([N+](=O)[O-])c(Cl)cc1NC(=O)C(C)C | – | – | – | – | – | · | · | ·
COC(=O)C1=C(c2ccc(OCc3ccccc3)cc2)C[C@@H]2CC[C@H]1N2C(=O)NCc1ccc(OC)cc1 | · | · | – | · | – | · | · | ·
O=C(COc1ccccc1)N1CCN(CCN2C(=O)c3cccc4cccc(c34)C2=O)CC1 | – | – | – | – | 50 | – | – | –
O=[N+]([O-])c1cccc(CN2CCN(Cc3ccc(Cl)cc3)CC2)c1 | – | – | – | – | – | · | · | ·
COc1ccc(OC(=O)N(C)C[C@@H]2OCc3cnnn3CCCC(=O)N([C@@H](C)CO)C[C@H]2C)cc1 | · | · | – | · | – | · | · | ·
Cc1cc(=O)oc2cc(OCC(=O)N3CCN(Cc4ccc5c(c4)OCO5)CC3)ccc12 | – | – | – | – | – | · | · | ·
CCOC(=O)c1ccc(N=Cc2c(O)n(-c3ccccc3F)c(=S)[nH]c2=O)cc1 | – | – | – | – | – | · | · | ·
CCCCCCCCn1sccc1=O | – | 105 | 99 | – | 61 | · | · | · | CXCR6 confirm=105
CN(C(=O)Oc1ccc(C(=O)c2ccc(Cl)cc2)cc1)c1ccccc1 | – | – | – | – | 79 | 56 | – | –
Cc1cccc(OCC(=O)N2CCN(Cc3cccnc3)CC2)c1 | – | – | – | – | – | · | · | ·
COc1ccc(/C=C/C2=CCN(C)CC2)cc1 | – | – | – | – | – | · | · | ·
O=C(COc1ccccc1)N1CCN(C2CC3CCC2C3)CC1 (configuration not stated) | – | – | – | – | – | · | · | ·
CCOC(=O)C1(c2ccccc2)CCN(CCC(=O)Nc2ccc(C(=O)OC)cc2)CC1 | – | – | – | – | – | · | · | ·
CCOC(=O)[C@]12Cc3cc(C)ccc3[C@H]1N(C1CCCCC1)C(=O)c1ccccc12 | · | · | – | · | 60 | – | – | –
CCOC(=O)[C@]12Cc3cc(OC)ccc3[C@H]1N(C)C(=O)c1cc(OC)ccc12 | · | · | – | · | – | · | · | ·
Cc1ccc(OCC(=O)N2CCN(C3CCC(c4ccccc4)CC3)CC2)cc1 (configuration not stated) | – | – | – | – | 82 | 64 | – | –
COc1ccc(CCn2c(O)c(C=NCc3cccnc3)c(=O)[nH]c2=O)cc1OC | – | – | – | – | – | · | · | ·
CCOC(=O)C1(c2ccccc2)CCN(CCC(=O)Nc2cccc(Br)c2)CC1 | – | – | – | – | 59 | – | – | –
